Values after ≈ are worked out from the molar mass of the structure shown.
Assays:
[1] = system: Cryptococcus gattii species complex; experiment: Antifungal activity against Cryptococcus gattii serotype B after 72 hrs by broth microdilution method; format: functional, Cryptococcus bacillisporus
How it was run: (§1)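 Isolates subcultured at least twice on Sabouraud dextrose agar; serotype by multiplex PCR, species confirmed on canavanine-glycine-bromothymol blue medium. CLSI M27-A2 broth microdilution in RPMI 1640 with MOPS, pH 7.0. Inoculum 0.5–2.5 × 10^3 cells/ml, 35°C. Final drug range 0.015–8 or 0.25–64 μg/ml. MIC at 72 h read as 50% turbidity reduction versus growth control, or 100% inhibition for the polyene.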

Cryptococcus neoformans [2] = experiment: Antifungal activity against Cryptococcus neoformans serotype AD after 72 hrs by broth microdilution method; format: functional
How it was run: (§2)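 Isolates subcultured at least twice on Sabouraud dextrose agar; serotype assigned by multiplex PCR, species confirmed on canavanine-glycine-bromothymol blue medium. CLSI M27-A2 broth microdilution in RPMI 1640 buffered to pH 7.0 with MOPS, inoculum 0.5 × 10^3 to 2.5 × 10^3 cells/ml, 35°C. Final drug ranges were 0.015–8 or 0.25–64 μg/ml depending on agent. MIC read at 72 h as 50% turbidity reduction versus growth control, or as 100% inhibition for the polyene. C. krusei ATCC 6258 and C. parapsilosis ATCC 22019 served as QC strains.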

[3] = system: Cryptococcus gattii species complex; experiment: Antifungal activity against Cryptococcus gattii after 72 hrs by broth microdilution method; format: functional, Cryptococcus bacillisporus; how it was run: as §1
Cryptococcus neoformans [4] = experiment: Antifungal activity against Cryptococcus neoformans after 72 hrs by broth microdilution method; format: functional; how it was run: as §2
[5] = system: Cryptococcus gattii species complex; experiment: Antifungal activity against Cryptococcus gattii serotype C after 72 hrs by broth microdilution method; format: functional, Cryptococcus bacillisporus; how it was run: as §1
Cryptococcus neoformans [6] = experiment: Antifungal activity against Cryptococcus neoformans serotype A after 72 hrs by broth microdilution method; format: functional; how it was run: as §2
Cryptococcus neoformans [7] = experiment: Antifungal activity against Cryptococcus neoformans serotype D after 72 hrs by broth microdilution method; format: functional; how it was run: as §2

SMILES | MIC50 [1] | MIC90 [1] | MIC50 (Cryptococcus neoformans [2]) | MIC90 (Cryptococcus neoformans [2]) | MIC50 [3] | MIC90 [3] | MIC50 (Cryptococcus neoformans [4]) | MIC90 (Cryptococcus neoformans [4]) | MIC50 [5] | MIC90 [5] | MIC50 (Cryptococcus neoformans [6]) | MIC90 (Cryptococcus neoformans [6]) | MIC50 (Cryptococcus neoformans [7]) | MIC90 (Cryptococcus neoformans [7]) | MIC (Cryptococcus neoformans [2]) | MIC (Cryptococcus neoformans [7]) | MIC (Cryptococcus neoformans [4]) | MIC [5]
C[C@@H]1[C@H](O)[C@@H](C)/C=C/C=C/C=C/C=C/C=C/C=C/C=C/[C@H](O[C@@H]2O[C@H](C)[C@@H](O)[C@H](N)[C@@H]2O)C[C@@H]2O[C@](O)(C[C@@H](O)C[C@@H](O)[C@H](O)CC[C@@H](O)C[C@@H](O)CC(=O)O[C@H]1C)C[C@H](O)[C@H]2C(=O)O [AMPHOTERICIN B] | 0.25 µg/mL (≈ 0.271 µM) | 0.25 µg/mL (≈ 0.271 µM) | 0.25 µg/mL (≈ 0.271 µM) | 0.25 µg/mL (≈ 0.271 µM) | 0.25 µg/mL (≈ 0.271 µM) | 0.25 µg/mL (≈ 0.271 µM) | 0.25 µg/mL (≈ 0.271 µM) | 0.5 µg/mL (≈ 0.541 µM) | 0.25 µg/mL (≈ 0.271 µM) | 0.5 µg/mL (≈ 0.541 µM) | 0.25 µg/mL (≈ 0.271 µM) | 0.5 µg/mL (≈ 0.541 µM) | – | – | – | – | – | –
OC(Cn1cncn1)(Cn1cncn1)c1ccc(F)cc1F [FLUCONAZOLE] | 2 µg/mL (≈ 6.53 µM) | 8 µg/mL (≈ 26.1 µM) | 2 µg/mL (≈ 6.53 µM) | 4 µg/mL (≈ 13.1 µM) | 2 µg/mL (≈ 6.53 µM) | 8 µg/mL (≈ 26.1 µM) | 2 µg/mL (≈ 6.53 µM) | 4 µg/mL (≈ 13.1 µM) | 2 µg/mL (≈ 6.53 µM) | 4 µg/mL (≈ 13.1 µM) | 2 µg/mL (≈ 6.53 µM) | 4 µg/mL (≈ 13.1 µM) | – | – | – | – | – | –
Nc1nc(=O)[nH]cc1F [FLUCYTOSINE] | 2 µg/mL (≈ 15.5 µM) | 4 µg/mL (≈ 31 µM) | 4 µg/mL (≈ 31 µM) | 8 µg/mL (≈ 62 µM) | 2 µg/mL (≈ 15.5 µM) | 8 µg/mL (≈ 62 µM) | 4 µg/mL (≈ 31 µM) | 8 µg/mL (≈ 62 µM) | 2 µg/mL (≈ 15.5 µM) | 8 µg/mL (≈ 62 µM) | 4 µg/mL (≈ 31 µM) | 4 µg/mL (≈ 31 µM) | 4 µg/mL (≈ 31 µM) | 8 µg/mL (≈ 62 µM) | – | – | – | –
C[C@@H](c1nc(-c2ccc(C#N)cc2)cs1)[C@](O)(Cn1cncn1)c1cc(F)ccc1F [ISAVUCONAZOLE] | 0.03 µg/mL (≈ 0.0686 µM) | 0.06 µg/mL (≈ 0.137 µM) | < 0.015 µg/mL | 0.03 µg/mL (≈ 0.0686 µM) | 0.03 µg/mL (≈ 0.0686 µM) | 0.06 µg/mL (≈ 0.137 µM) | < 0.015 µg/mL | 0.06 µg/mL (≈ 0.137 µM) | < 0.015 µg/mL | 0.03 µg/mL (≈ 0.0686 µM) | 0.03 µg/mL (≈ 0.0686 µM) | 0.125 µg/mL (≈ 0.286 µM) | < 0.015 µg/mL | 0.03 µg/mL (≈ 0.0686 µM) | < 0.015 µg/mL | < 0.015 µg/mL | < 0.015 µg/mL | < 0.015 µg/mL
CC[C@@H]([C@H](C)O)n1ncn(-c2ccc(N3CCN(c4ccc(OC[C@@H]5CO[C@@](Cn6cncn6)(c6ccc(F)cc6F)C5)cc4)CC3)cc2)c1=O [POSACONAZOLE] | 0.03 µg/mL (≈ 0.0428 µM) | 0.125 µg/mL (≈ 0.178 µM) | 0.03 µg/mL (≈ 0.0428 µM) | 0.06 µg/mL (≈ 0.0856 µM) | 0.03 µg/mL (≈ 0.0428 µM) | 0.125 µg/mL (≈ 0.178 µM) | 0.03 µg/mL (≈ 0.0428 µM) | 0.06 µg/mL (≈ 0.0856 µM) | 0.03 µg/mL (≈ 0.0428 µM) | 0.06 µg/mL (≈ 0.0856 µM) | 0.06 µg/mL (≈ 0.0856 µM) | 0.25 µg/mL (≈ 0.357 µM) | < 0.015 µg/mL | 0.06 µg/mL (≈ 0.0856 µM) | – | < 0.015 µg/mL | – | –
C[C@@H](c1ncncc1F)[C@](O)(Cn1cncn1)c1ccc(F)cc1F [VORICONAZOLE] | 0.125 µg/mL (≈ 0.358 µM) | 0.25 µg/mL (≈ 0.716 µM) | 0.06 µg/mL (≈ 0.172 µM) | 0.125 µg/mL (≈ 0.358 µM) | 0.125 µg/mL (≈ 0.358 µM) | 0.25 µg/mL (≈ 0.716 µM) | 0.06 µg/mL (≈ 0.172 µM) | 0.25 µg/mL (≈ 0.716 µM) | 0.125 µg/mL (≈ 0.358 µM) | 0.25 µg/mL (≈ 0.716 µM) | 0.06 µg/mL (≈ 0.172 µM) | 0.25 µg/mL (≈ 0.716 µM) | 0.03 µg/mL (≈ 0.0859 µM) | 0.25 µg/mL (≈ 0.716 µM) | – | – | – | –
